Activity calls are given as the source filed them. The rule behind the calls is not given here.
Key:
[1] = biological target: T1, Anoctamin-1 (Homo sapiens) (UniProt Q5XXA6); assay: Induction of ANO1 degradation in human U251 cells at 10 uM incubated for 24 hrs by western blot analysis; type: cell-based; conditions: U-251
T1 sequence (whole entry): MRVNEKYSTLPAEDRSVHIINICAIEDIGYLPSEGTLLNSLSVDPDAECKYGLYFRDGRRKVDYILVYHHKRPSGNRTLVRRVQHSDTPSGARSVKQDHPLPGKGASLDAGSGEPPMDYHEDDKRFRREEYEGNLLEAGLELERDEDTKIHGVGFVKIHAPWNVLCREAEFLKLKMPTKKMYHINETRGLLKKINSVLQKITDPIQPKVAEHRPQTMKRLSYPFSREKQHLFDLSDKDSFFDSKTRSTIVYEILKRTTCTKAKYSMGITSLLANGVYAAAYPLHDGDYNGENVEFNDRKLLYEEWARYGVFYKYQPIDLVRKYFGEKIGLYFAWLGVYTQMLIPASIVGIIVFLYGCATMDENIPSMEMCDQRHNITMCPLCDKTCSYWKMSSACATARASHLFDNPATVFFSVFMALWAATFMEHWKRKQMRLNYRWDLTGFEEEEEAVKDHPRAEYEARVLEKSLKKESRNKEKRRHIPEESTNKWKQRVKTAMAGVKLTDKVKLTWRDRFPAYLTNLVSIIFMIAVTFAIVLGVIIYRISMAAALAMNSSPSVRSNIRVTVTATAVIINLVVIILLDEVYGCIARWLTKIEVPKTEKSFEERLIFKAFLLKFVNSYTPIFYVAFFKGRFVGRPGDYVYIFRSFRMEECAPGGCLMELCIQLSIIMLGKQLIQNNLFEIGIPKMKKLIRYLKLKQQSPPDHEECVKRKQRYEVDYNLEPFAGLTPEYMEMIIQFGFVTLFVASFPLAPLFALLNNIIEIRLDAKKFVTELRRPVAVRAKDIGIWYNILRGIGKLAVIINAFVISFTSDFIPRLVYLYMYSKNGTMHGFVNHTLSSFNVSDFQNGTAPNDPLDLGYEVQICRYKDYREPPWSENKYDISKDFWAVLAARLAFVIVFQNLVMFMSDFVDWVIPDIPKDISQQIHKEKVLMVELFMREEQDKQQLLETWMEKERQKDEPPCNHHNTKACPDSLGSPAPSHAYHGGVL
In short: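 U251 cells (5×10^5) treated with 10 μM inhibitor for 24 h. Alternatively, treated 6 h with 10 μM inhibitor, then MG132 (20 μM, a proteasome inhibitor) for a further 18 h. NP40 lysates immunoblotted for ANO1, β-actin as loading control; band densitometry.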

U-251 [2] = assay: Inhibition of anchorage-independent colony formation in human U251 cells at 10 uM incubated for 14 days by crystal violet staining based soft agar colony formation assay; type: functional, cell-based; conditions: time 14.0 day
In short: (§1)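 Soft agar assay: 2.0×10^3 U251 cells in complete medium with 0.3% agar over a 0.6% bottom agar layer. Treated with compounds at 1-100 μM for 14 days, 37 °C, 5% CO2. Colonies stained with crystal violet for 24 h, whole wells photographed and colonies counted against DMSO control; n = 3.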

Anoctamin-2 = biological target: T2, Anoctamin-2 (Mus musculus, UniProt Q8CFW1); assay: Inhibition of GFP-fused mouse ANO2 channel expressed in HEK293A cells assessed as inhibition of channel current amplitude at membrane potential of +80 mV by patch clamp electrophysiology assay; type: cell-based, HEK293-A
T2 sequence (Q8CFW1 whole entry): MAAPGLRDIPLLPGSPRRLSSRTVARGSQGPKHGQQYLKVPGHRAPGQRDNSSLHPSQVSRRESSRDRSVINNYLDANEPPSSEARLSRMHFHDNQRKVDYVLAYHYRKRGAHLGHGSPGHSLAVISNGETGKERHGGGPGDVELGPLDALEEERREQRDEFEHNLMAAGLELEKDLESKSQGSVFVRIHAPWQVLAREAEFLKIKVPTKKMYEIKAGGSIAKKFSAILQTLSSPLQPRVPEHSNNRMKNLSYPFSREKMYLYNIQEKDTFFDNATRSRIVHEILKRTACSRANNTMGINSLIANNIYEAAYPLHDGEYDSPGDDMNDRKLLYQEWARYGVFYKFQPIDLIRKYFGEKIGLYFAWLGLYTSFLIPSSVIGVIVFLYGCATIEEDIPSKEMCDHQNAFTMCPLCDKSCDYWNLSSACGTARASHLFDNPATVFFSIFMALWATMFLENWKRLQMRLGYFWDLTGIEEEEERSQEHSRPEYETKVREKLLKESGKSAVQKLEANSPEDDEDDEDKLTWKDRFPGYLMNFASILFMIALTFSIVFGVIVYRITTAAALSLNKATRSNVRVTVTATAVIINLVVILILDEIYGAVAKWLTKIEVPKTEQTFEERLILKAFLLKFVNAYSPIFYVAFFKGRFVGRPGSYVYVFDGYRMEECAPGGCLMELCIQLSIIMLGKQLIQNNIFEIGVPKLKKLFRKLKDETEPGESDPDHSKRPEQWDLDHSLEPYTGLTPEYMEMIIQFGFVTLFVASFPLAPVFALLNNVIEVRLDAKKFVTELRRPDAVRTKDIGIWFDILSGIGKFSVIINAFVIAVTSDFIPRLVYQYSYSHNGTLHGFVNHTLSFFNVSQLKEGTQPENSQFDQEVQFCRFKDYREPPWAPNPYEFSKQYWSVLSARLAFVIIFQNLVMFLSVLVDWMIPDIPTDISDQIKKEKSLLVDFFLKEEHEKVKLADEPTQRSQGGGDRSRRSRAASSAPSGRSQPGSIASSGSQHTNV
In short: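 Whole-cell recording at room temperature in HEK293A cells transfected with GFP-mANO1, GFP-mANO2 or GFP-mTTYH1. 1 s ramps from +80 to -80 mV, holding potential -10 mV. For ANO1/ANO2: pipette CsCl 146 mM with Ca-EGTA-NMDG, pH 7.3; bath NaCl-based, pH 7.3. For TTYH1: Tris-aspartate pipette (pH 7.2) and Tris-HCl bath (pH 7.4), with […] and BaCl2 added to block K+ channels, and hypotonic (220 mOsm/kg) bath. Washout recordings assessed reversibility.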

U-251 [3] = assay: Inhibition of anchorage-independent colony formation in human U251 cells incubated for 14 days by crystal violet staining based soft agar colony formation assay; type: functional, cell-based; conditions: dose 30-100 µM, time 14.0 day; in short: as §1
U138-MG = assay: Antiproliferative activity against human U138 cells overexpressing ANO1 assessed as reduction in cell viability measured after 72 hrs by Celltiter-glo assay; type: functional
In short: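 5.0×10^3 cells/well seeded, overnight, then compounds added as 1:4 serial dilutions in DMSO; viability read after 72 h with CellTiter-Glo luminescence. GI50 from fitted dose-response curves; triplicate wells, SD from three independent experiments. DMEM for U251 and U138, MEM for U87MG, both with 10% FBS and pen/strep, 37 °C, 5% CO2.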

Activity [1] | IC50 (Anoctamin-2) [µM] | SMILES | inhibition (U-251 [2]) | inhibition (U-251 [3]) | GI50 (U138-MG) [µM]
Active | 15.4 | CC(C)(C)C(=O)Nc1sc2c(c1C(N)=O)CCC(C(C)(C)C)C2 (stereo not given) | inactive | Dose-dependent effect | 22.2
Active | 7.43 | NC(=O)c1c(NC(=S)NC(=O)c2ccc(Cl)cc2)sc2c1CCC2 | inactive | Dose-dependent effect | 13.2

From ChEMBL document CHEMBL4706565, “Anti-glioma effects of 2-aminothiophene-3-carboxamide derivatives, ANO1 channel blockers” (Eur J Med Chem, 2020)
